A selection: hits, their analogues and other compounds. The true share with any hit is near 2.6%.
XiGFP reactiv – reactivates the inactive X chromosome in mouse fibroblasts. activation, % at 7.58 µM. 360,000 compounds, 0.055% hits. XiGFP mouse fibroblasts, % GFP-positive cells imaging, 3 d; cells co-treated with 5-aza-dC sensitizer; scaled so ellipticine positive control = 100%;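 active = mean normalized replicate activation at least 10% and every replicate at or above 10%; inconclusive = only one of the two criteria met; inactive = mean below 10% and not all replicates reach 10%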;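 note: 0% = median of on-plate neutral control wells and 100% = ellipticine 6 µM median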
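assay system = SV40-immortalized XiGFP fibroblast cells, line 68-5-11 | buffer or medium = DMEM plus 5-aza-dC sensitizer | doses = single-point pinned compound dosing | times = 3-day compound exposure, then 15 min fixation at room temperature | benchmarks = positive control ellipticine, 6 µM final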
SR-BI DiI inh – mouse SR-BI HDL lipid transfer inhibition. inhibition, % at 12.5 µM. AID 488896. Q61009. ldlA[mSR-BI] CHO cells, DiI-HDL uptake fluorescence, 3 h. 320,000 compounds, 0.96% hits;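 active = mean replicate inhibition of at least 70% and a set share of replicates each scoring 70 or more; inconclusive = meets just one of the two criteria; inactive = fails both criteria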;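 note: 0% = median of neutral control wells and 100% = median of positive control wells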
Target sequence (Q61009 whole entry, looked up): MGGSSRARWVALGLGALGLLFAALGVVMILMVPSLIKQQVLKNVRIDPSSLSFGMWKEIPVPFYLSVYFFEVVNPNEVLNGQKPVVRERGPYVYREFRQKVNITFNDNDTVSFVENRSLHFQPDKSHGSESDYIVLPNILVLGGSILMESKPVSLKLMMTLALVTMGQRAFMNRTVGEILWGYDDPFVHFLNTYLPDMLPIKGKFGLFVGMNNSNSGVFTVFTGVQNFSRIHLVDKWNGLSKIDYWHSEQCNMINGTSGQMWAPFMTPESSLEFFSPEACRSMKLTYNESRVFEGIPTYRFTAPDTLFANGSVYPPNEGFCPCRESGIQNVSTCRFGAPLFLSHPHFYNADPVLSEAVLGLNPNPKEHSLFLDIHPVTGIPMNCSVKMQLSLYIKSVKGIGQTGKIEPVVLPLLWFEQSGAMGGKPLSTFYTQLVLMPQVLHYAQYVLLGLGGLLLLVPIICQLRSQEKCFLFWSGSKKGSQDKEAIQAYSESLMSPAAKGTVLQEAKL
dFosB activator – mouse delta FosB homodimer activation; 340,000 compounds, 0.99% hits; activation, % at 25 µM; purified delta FosB, TAMRA-CDK5 oligo fluorescence polarization; percent of positive-control signal above neutral wells;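 active = mean activation above about 17%, with every replicate also reaching it, limit read from the data, passing the limit was not always enough; inconclusive = only one of the two conditions met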
rRNA inh HTS – inhibitors of bacterial rRNA selective over humanized ribosomes | E. coli WT GFP vs humanized-ribosome RFP mutants, fluorescence, 24 h; active compounds read low; DMSO median 0, no signal -100 | GFP signal change (wild-type ribosome), % (no concentration beside the values) | 350,000 compounds, 1.6% hits | AID 720706;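 active = significant combined selectivity score with lowered wild-type GFP, culture density cut under 30%, mutant RFP and density less affected; inactive = any of these conditions unmet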
PvdQ acylase – blocks Pseudomonas aeruginosa PvdQ acylase activity | purified PvdQ acylase, fluorescence plate reader | inhibition, % at 10 µM | 340,000 compounds, 0.063% hits; in the data active = inhibition above about 30%, passing the limit was not always enough; inconclusive = no clear call, values can overlap the other calls;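 note: 0% = vehicle neutral wells and 100% = reference inhibitor wells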
SR-BI uptake up – activators of SR-BI mediated HDL lipid uptake. CHO ldlA[mSR-BI] cells, DiI-HDL uptake fluorescence, 3 h; 100 = double the neutral-control signal. 320,000 compounds, 0.096% hits. activation, % at 12.5 µM. AID 504775;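 active = mean replicate activation of at least 60% and every replicate at or above 60%; inconclusive = mean or all-replicate condition met, but not both; inactive = mean below 60% and not all replicates reaching 60%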;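 note: 0% = median plate neutral-control signal and 100% = twice that signal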
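Test system: SR-BI-overexpressing, LDLR-lacking CHO cells; Medium: Ham's F12 with 0.5% BSA, HEPES 25 mM, pH 7.4; Schedule: 3 h, 37 °C; Technique: bottom-read fluorescence, 550/595 nm.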
* = called active by the depositor; ? = inconclusive; . = no result given; ! = a repeat was not active.

SMILES	XiGFP reactiv	SR-BI DiI inh	dFosB activator	rRNA inh HTS	PvdQ acylase	SR-BI uptake up
Cc1noc(C)c1NC(=O)N(C)C[C@H]1Oc2ccc(NC(=O)Cn3cnnn3)cc2CC(=O)N([C@@H](C)CO)C[C@@H]1C	0	.	.	-1	.	.
COc1cccc(CN(C)C(=O)C23CC4CC(CC(NC(C)=O)(C4)C2)C3)c1OC	0	-8	-7	2	-14	8
C(=N\Nc1nc(Nc2ccccc2)nc(N2CCCCC2)n1)/c1ccco1	0	.	.	-38*	.	.
O=C(N/N=C/C(Cl)=C/c1ccccc1)c1ccccn1	0	13	-12	-15*	6	-13
Cc1ccc2nc(NC(=O)c3ccc(N4C(=O)CCC4=O)cc3)sc2c1	0	77*	1	14	-1	-77
CCCNC(=O)COC(=O)c1[nH]c(C)c(C(=O)OCC)c1C	.	19	0	.	-10	-19
COc1ccc(NC(=S)NCCc2ccccc2)c(C)c1	0	20	-5	0	-5	-20
Oc1ccccc1C=NNC(=S)NC1CC2C=CC1C2 (stereo unspecified)	0	.	.	-57	.	.
CCc1nnc(NC(=O)c2ccc(-c3cc(C(F)(F)F)ccc3Cl)o2)s1	.	25	-7	.	-9	-25
O=C(NCc1ccccc1)c1csc(-c2cccnc2)n1	0	8	-12	-37*	-2	-8
Cc1ccc(-c2cn(-c3ccccc3)c(SCC(N)=O)n2)cc1C	0	21	-4	.	-7	-21
OCCN(Cc1ccccc1)Cc1ccccc1O	0	-14	-1	5	10	14
CC1(C(=O)Nc2ccc3nc[nH]c3c2)CCN1C(=O)Cc1ccc(-c2ccccc2)cc1 (stereo unspecified)	0	.	.	-27	.	.
CCn1c(N2CCN(C(c3ccccc3)c3ccccc3)CC2)nc2c1c(=O)[nH]c(=O)n2C	0	4	0	7	5	-4
O=C(CCCSc1nc2ccccc2[nH]1)NC(c1ccccc1)c1ccccc1	0	17	-8	-40*	1	-17
CCCCN(C(=O)c1cccc(S(=O)(=O)N2CCN(C)CC2)c1)c1c(N)n(CC(C)C)c(=O)[nH]c1=O	0	-41	-3	5	12	41
O=C(NC(=O)c1ccccc1F)OCc1ccc(Cl)cc1Cl	0	-15	-12	-40*	-15	15
COc1ccccc1NC(=O)c1sc2nc(N3CCOCC3)c3c(c2c1N)CCCC3	0	84*	-8	1	-4	.
CCCCCCCNC(=O)C1(CC2CC(c3cccc(Br)c3)=NO2)CCN(C(=O)CCCCCBr)CC1 (stereo unspecified)	0	31	13	-20*	16	-31
C[C@H](CO)N1C[C@H](C)[C@@H](CN(C)C(=O)Nc2ccc(C(F)(F)F)cc2)Oc2c(NC(=O)CCC(F)(F)F)cccc2C1=O	0	76*	-12	12	-9	-76
CC1CC2c3cccc(C(=O)O)c3C(=O)N2c2ccc(Cl)cc21 (stereo unspecified)	0	.	-2	0	-8	.
Cc1ccc(C(=O)Nc2cccc(-c3ccc(N4CCOCC4)nn3)c2)cc1C	0	77*	-9	1	-3	-77
Cc1cc(C(=O)NCC(=O)OCC(=O)Nc2ccc(OC(F)F)cc2)ccc1[N+](=O)[O-]	0	-30	-3	-22*	9	30
Cc1cccc2sc(NNC(=O)c3ccc(S(=O)(=O)N4CCCC(C)C4)cc3)nc12 (stereo unspecified)	0	128*	-5	-6	-2	-128
Cc1cccc(C(=O)NC(=S)Nc2ccc3[nH]c(=O)[nH]c3c2)c1	0	8	13	13	4	-8
SMILES	XiGFP reactiv	SR-BI DiI inh	dFosB activator	rRNA inh HTS	PvdQ acylase	SR-BI uptake up
Cc1noc(C)c1NC(=O)N(C)C[C@@H]1OCc2cn(nn2)CCCC(=O)N([C@H](C)CO)C[C@H]1C	0	.	.	6	.	.
COCC(=O)Nc1ccc2c(c1)OC[C@H](C)N(C(=O)Cc1cccnc1)C[C@@H](C)[C@@H](OC)CN(C)C2=O	0	.	.	-1	.	.
Cc1cc(C)nc(SCc2ccc(C(=O)N/N=C/c3ccc(C(=O)O)cc3)cc2)n1	0	18	-19	-8	9	-18
N/C(=N\OC(=O)CC(c1ccccc1)c1ccccc1)c1cccnc1	0	-2	-20	-20*	-3	2
COc1ccc(OC)c(CN2CCN(C(=O)c3ccc(C)c(S(=O)(=O)Nc4ccccc4OC)c3)CC2)c1	0	77*	-1	-3	-14	-77
CC(C)(C)n1ncc2c(=O)n(CC(=O)N3CCCCC3)cnc21	0	-27	-11	8	-13	27
COc1ccc(/C=N/NC(=O)CNC(=O)/C=C/c2ccccc2OC)cc1	0	.	-9	2	-13	.
CN(C)C(=O)C[C@H]1CC[C@H](NC(=O)Nc2cccc(F)c2)[C@H](CO)O1	1	.	.	-3	.	.
CC(C)CCCCCCCCCCCCC(=O)NCC(=O)NC1C(C)OC(Nc2ncnc3nc[nH]c23)C(O)C1O (stereo unspecified)	0	5	68*	.	-3	-5
COc1cccc(Nc2nc(N)c([N+](=O)[O-])c(N3CCOCC3)n2)c1	0	27	-4	-29*	-5	-27
COc1ccc(NS(=O)(=O)c2cccc3cccnc23)cc1	.	-42	-3	.	7	42
CC(=O)c1sc(NC(=O)c2cc(=O)c3ccccc3o2)nc1C	0	17	-1	-13	-13	-17
CCn1nc(C(=O)Nc2cccc(S(=O)(=O)N3CCCC3)c2)c2ccccc2c1=O	0	34	-5	-27*	-16	-34
COc1ccc(NC(=O)N(C)C[C@@H]2Oc3ccc(NS(=O)(=O)c4ccc(OC)cc4)cc3C(=O)N([C@@H](C)CO)C[C@H]2C)cc1	0	.	.	2	.	.
NNC(=O)CCn1nnc2ccccc21	0	-23	2	2	-13	23
CCOC(=O)N1CCC(NS(=O)(=O)c2cc3c(cc2C)NC(=O)CO3)CC1	.	-9	-1	.	-1	9
COc1cc(/C=C/C(=O)Nc2cc(C(F)(F)F)ccc2Cl)cc(OC)c1OC	.	78*	-3	.	9	-78
Clc1ccc(-c2nnc(-c3ccccc3)nc2-c2c[nH]c3ccccc23)cc1	0	33	1	4	-13	-33
COc1ccc(-c2cc(OC)c3c(C)oc(C)c3c(=O)c2)cc1OC	.	.	1	10	-11	.

Bioassay records: PubChem BioAssay, Broad Institute
